# Experimental data from ChEMBL document CHEMBL1153749, “Flavonoids from the heartwood of the Thai medicinal plant Dalbergia parviflora and their effects on estrogenic-responsive human breast cancer cells” (2009).
# The source made the active and inactive calls. The rule behind the calls is not given here.
# Assays:
# Assay type in all cases: functional
# MCF7 [1] = test: Estrogenic activity in human MCF7 cells assessed as drug level causing stimulation of cell proliferation equivalent to 100 pM estradiol after 96 hrs by alamar blue assay
# Method in brief: (§1)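 Cells seeded at 10^4 per well in phenol red-free RPMI with 5% DCC-treated FBS. Compounds added in DMSO (vehicle control 1% DMSO) for 96 h at 37 °C, 5% CO2, with serial estradiol dilutions run alongside. Alamar Blue for 3 h, fluorescence ex 530/em 590 nm. Estradiol-equivalent concentration fitted by linear regression from at least five concentrations in quadruplicate.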
# T47D [2] = test: Estrogenic activity in human T47D cells assessed as drug level causing stimulation of cell proliferation equivalent to 10 pM estradiol after 96 hrs by alamar blue assay; method in brief: as §1
# T47D [3] = test: Estrogenic activity in luciferase transfected human T47D cells assessed as drug level causing stimulation of cell proliferation equivalent to 100 pM estradiol by luciferase reporter gene assay
# Method in brief: (§2)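 Reporter assay in MCF-7 or T47D cells transiently transfected with luciferase. Compounds tested from 0.01 to 10 µM. Luciferase induction is expressed as the compound concentration equivalent to the 10 or 100 pM estradiol response. Values come from linear regression over at least five concentrations in quadruplicate.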
# MCF7 [4] = test: Estrogenic activity in luciferase transfected human MCF7 cells assessed as drug level causing stimulation of cell proliferation equivalent to 10 pM estradiol by luciferase reporter gene assay; method in brief: as §2
# MCF7 [5] = test: Estrogenic activity in human MCF7 cells assessed as drug level causing stimulation of cell proliferation equivalent to 10 pM estradiol after 96 hrs by alamar blue assay; method in brief: as §1
# T47D [6] = test: Estrogenic activity in human T47D cells assessed as drug level causing stimulation of cell proliferation equivalent to 100 pM estradiol after 96 hrs by alamar blue assay; method in brief: as §1
# MCF7 [7] = test: Estrogenic activity in luciferase transfected human MCF7 cells assessed as drug level causing stimulation of cell proliferation equivalent to 100 pM estradiol by luciferase reporter gene assay; method in brief: as §2
# T47D [8] = test: Estrogenic activity in luciferase transfected human T47D cells assessed as drug level causing stimulation of cell proliferation equivalent to 10 pM estradiol by luciferase reporter gene assay; method in brief: as §2
Structure (SMILES),Activity (MCF7 [1]),Activity (T47D [2]),Activity (T47D [3]),Activity (MCF7 [4]),Activity (MCF7 [5]),Activity (T47D [6]),Activity (MCF7 [7]),Activity (T47D [8])
COc1ccc(C2COc3cc(O)ccc3C2=O)c(OC)c1OC (configuration not stated),46.3 µM,6.1 µM,>100 µM,>100 µM,2.5 µM,>100 µM,>100 µM,3.3 µM
COc1ccc(C2COc3cc(O)ccc3C2=O)c(O)c1 (configuration not stated),45.3 µM,1.5 µM,>100 µM,>100 µM,5.7 µM,33.7 µM,>100 µM,7.3 µM
COc1ccc(C2COc3cc(O)ccc3C2=O)cc1O (configuration not stated),>100 µM,>100 µM,>100 µM,>100 µM,24.5 µM,>100 µM,>100 µM,6 µM
COc1ccc([C@@H]2COc3cc(O)ccc3C2)c(OC)c1O,>100 µM,0.4 µM,>100 µM,0.9 µM,>100 µM,6.4 µM,7.8 µM,6.3 µM
COc1cc(O)c([C@@H]2COc3cc(O)ccc3C2)cc1OC,0.2 µM,0.02 µM,>100 µM,>100 µM,1.1 µM,>100 µM,>100 µM,>100 µM
COc1cc(OC)c(-c2coc3cc(O)cc(O)c3c2=O)cc1OC,>100 µM,0.1 µM,>100 µM,5.4 µM,>100 µM,>100 µM,7.8 µM,6.3 µM
COc1ccc([C@H]2COc3cc(O)cc(O)c3C2=O)cc1O,>100 µM,0.5 µM,>100 µM,0.6 µM,2.9 µM,5.7 µM,2.7 µM,1.3 µM
COc1ccc(-c2coc3cc(O)cc(O)c3c2=O)c(OC)c1,19.6 µM,0.4 µM,3.1 µM,>100 µM,3.2 µM,>100 µM,>100 µM,1.8 µM
COc1ccc([C@H]2COc3cc(O)ccc3C2=O)c(OC)c1O,9.4 µM,2.1 µM,>100 µM,>100 µM,2.1 µM,8.9 µM,>100 µM,0.6 µM
COc1cc(-c2coc3cc(O)ccc3c2=O)ccc1O,>100 µM,>100 µM,5.8 µM,1.1 µM,4.7 µM,>100 µM,2.2 µM,1.2 µM
COc1ccc([C@@H]2COc3cc(O)ccc3C2)c(O)c1,>100 µM,0.02 µM,>100 µM,>100 µM,>100 µM,0.2 µM,>100 µM,>100 µM
COc1ccc(C2COc3c(ccc(O)c3O)C2)c(OC)c1O (configuration not stated),inactive,inactive,inactive,inactive,inactive,inactive,inactive,inactive
O=C1c2c(O)cc(O)cc2O[C@H](c2ccccc2)[C@H]1O,inactive,inactive,inactive,inactive,inactive,inactive,inactive,inactive
COc1cc2c(cc1O)C1c3ccc(O)cc3OCC1O2 (racemic),inactive,inactive,inactive,inactive,inactive,inactive,inactive,inactive
